# “Also recorded” adds a separate entry of the source. Like-named read-outs stand apart in the source and are kept apart here.
# Key:
# meprin β [1] = conditions: read-out: Ki meprin β; cited from earlier work
# meprin α [2] = target: T1, meprin α (Homo sapiens, UniProt Q16819); experiment: Meprin α LOPAC pilot screen; assay type: biochemical; conditions: 18 μM, hit cutoff 25% inhibition
# T1 sequence (Q16819 66-653 limits assumed): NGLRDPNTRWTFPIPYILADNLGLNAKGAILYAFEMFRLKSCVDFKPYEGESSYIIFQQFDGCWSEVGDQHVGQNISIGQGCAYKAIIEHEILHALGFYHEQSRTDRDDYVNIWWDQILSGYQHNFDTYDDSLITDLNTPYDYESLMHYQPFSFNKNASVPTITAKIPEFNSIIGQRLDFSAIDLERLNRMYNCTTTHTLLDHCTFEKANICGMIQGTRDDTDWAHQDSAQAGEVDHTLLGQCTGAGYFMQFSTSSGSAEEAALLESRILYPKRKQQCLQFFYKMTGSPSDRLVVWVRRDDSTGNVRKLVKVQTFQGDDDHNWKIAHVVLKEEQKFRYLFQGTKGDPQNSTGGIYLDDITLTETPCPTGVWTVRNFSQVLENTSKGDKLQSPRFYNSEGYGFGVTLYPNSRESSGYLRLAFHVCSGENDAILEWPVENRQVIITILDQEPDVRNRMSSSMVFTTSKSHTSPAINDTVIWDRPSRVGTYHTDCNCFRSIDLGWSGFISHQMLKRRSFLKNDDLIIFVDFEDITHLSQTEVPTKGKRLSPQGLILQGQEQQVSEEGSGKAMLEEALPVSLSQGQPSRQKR
# Outline: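 Single-point FRET screen of 1,280 library compounds at 18 μM nominal final concentration, on four plates. Trypsin-activated recombinant human meprin α (2x solution 2.6 nM, Hepes/Brij-35 pH 7.5) was pre-incubated 30 min at RT with test compound added by pin tool. 2x (MCA)-YVADAPK-(K-ε-DNP) at 20 μM was then added for 1 h at RT. Read at ex 324/em 393 nm.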
# meprin α [3] = conditions: cited from earlier work
# meprin α [4] = target: T1, meprin α; experiment: Meprin α HTS FRET assay, dose response; assay type: biochemical
# Outline: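 Recombinant human Strep-tagged meprin α was expressed in baculovirus-infected BTI-TN-5B1-4 cells, trypsin-activated, then freed of trypsin. It was used as a 2x solution at 2.6 nM in 50 mM Hepes, 0.01% Brij-35, pH 7.5. Test compound was pre-incubated 30 min at RT, then 2x (MCA)-YVADAPK-(K-ε-DNP) at 20 μM was added for 1 h at RT. Read at ex 324/em 393 nm. 3-fold dilutions in quadruplicate; 4-parameter fit; 0.1% or 1.0% DMSO.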
# meprin β [5] = target: T2, meprin β (Homo sapiens, UniProt Q16820); experiment: Meprin β HTS FRET assay, dose response; assay type: biochemical
# T2 sequence (Q16820 62-614 limits assumed): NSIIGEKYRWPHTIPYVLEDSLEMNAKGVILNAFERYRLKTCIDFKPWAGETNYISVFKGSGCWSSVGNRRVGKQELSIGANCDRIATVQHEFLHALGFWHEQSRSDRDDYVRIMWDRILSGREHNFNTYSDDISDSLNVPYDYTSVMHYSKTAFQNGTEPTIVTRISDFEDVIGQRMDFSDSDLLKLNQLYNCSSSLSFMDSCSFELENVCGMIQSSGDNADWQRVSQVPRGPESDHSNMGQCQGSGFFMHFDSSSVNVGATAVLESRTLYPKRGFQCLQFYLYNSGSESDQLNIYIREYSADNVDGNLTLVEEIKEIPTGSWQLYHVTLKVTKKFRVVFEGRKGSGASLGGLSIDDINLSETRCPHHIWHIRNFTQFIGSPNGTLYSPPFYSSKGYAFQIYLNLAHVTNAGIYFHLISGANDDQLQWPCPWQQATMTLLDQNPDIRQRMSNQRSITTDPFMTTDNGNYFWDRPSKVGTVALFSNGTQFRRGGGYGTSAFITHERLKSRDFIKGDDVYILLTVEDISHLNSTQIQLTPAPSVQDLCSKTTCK
# Outline: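 Trypsin-activated meprin β (trypsin removed on immobilized ovomucoid) in 50 mM Hepes, 0.01% Brij-35, pH 7.5, added as 2x (0.15 nM) solution. Pin-transferred inhibitor was preincubated 30 min at RT. 2x (20 μM) (MCA)-EDEDED-(K-ε-DNP) was then added, run 1 h at RT, and read at ex 324/em 393 nm. A 3-fold dilution series was run in quadruplicate, and % inhibition was fitted with a 4-parameter equation. DMSO final was 0.1% or 1.0%.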
# meprin β [6] = target: T2, meprin β; experiment: Meprin β LOPAC pilot screen; assay type: biochemical; conditions: 18 μM; for meprin β LOPAC pilot screen outcome: hit cutoff 25% inhibition
# MMP-2 = target: T3, MMP-2 (Homo sapiens, UniProt P08253); experiment: Selectivity testing against zinc metalloproteases: MMP-2; assay type: biochemical; conditions: read-out: IC50 MMP-2; n = 3 Mean ± SD
# T3 sequence (P08253 110-660): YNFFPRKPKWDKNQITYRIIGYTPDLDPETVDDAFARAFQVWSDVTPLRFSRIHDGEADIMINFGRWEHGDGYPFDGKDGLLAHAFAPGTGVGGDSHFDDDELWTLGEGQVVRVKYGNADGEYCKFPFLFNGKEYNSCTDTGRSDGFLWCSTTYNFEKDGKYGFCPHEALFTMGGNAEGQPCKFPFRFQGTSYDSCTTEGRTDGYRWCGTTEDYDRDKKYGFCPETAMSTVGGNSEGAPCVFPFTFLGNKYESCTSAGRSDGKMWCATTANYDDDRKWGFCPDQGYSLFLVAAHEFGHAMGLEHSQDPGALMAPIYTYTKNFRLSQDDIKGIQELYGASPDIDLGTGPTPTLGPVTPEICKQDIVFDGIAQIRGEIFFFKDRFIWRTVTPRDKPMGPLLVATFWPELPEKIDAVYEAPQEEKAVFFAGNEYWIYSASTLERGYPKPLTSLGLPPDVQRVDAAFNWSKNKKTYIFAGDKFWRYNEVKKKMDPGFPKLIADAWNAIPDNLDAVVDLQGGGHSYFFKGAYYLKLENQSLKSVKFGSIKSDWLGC
# ADAM17 = ADAM17 (Homo sapiens, UniProt P78536); experiment: Selectivity testing against zinc metalloproteases: ADAM17; assay type: biochemical; conditions: read-out: IC50 ADAM17; n = 3 Mean ± SD
# MMP-14 = MMP-14 (Homo sapiens, UniProt P50281); experiment: Selectivity testing against zinc metalloproteases: MMP-14; assay type: biochemical; conditions: read-out: IC50 MMP-14; n = 3 Mean ± SD
# meprin β [7] = target: T2, meprin β; experiment: Meprin β inhibition kinetics / enzyme kinetics; assay type: biochemical
# Outline: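 Trypsin-activated meprin β at 1 nM was run with (MCA)-EDEDED-(K-ε-DNP) 0.5–25 μM plus varying inhibitor concentrations in 50 mM Hepes, 0.01% Brij-35, pH 7.5, at 25 °C. Fluorescence was read at ex 324/em 393 nm. Rates came from the linear portion of the progress curves. Ki and Ki′ came from nonlinear regression with a mixed-inhibition model. Mechanism came from the alpha parameter and was checked with Lineweaver-Burk plots.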
# MMP-13 = MMP-13 (Homo sapiens, UniProt P45452); experiment: Selectivity testing against zinc metalloproteases: MMP-13; assay type: biochemical; conditions: read-out: IC50 MMP-13; n = 3 Mean ± SD
# MMP-8 = MMP-8 (Homo sapiens, UniProt P22894); experiment: Selectivity testing against zinc metalloproteases: MMP-8; assay type: biochemical; conditions: read-out: IC50 MMP-8; n = 3 Mean ± SD
# MMP-9 = MMP-9 (Homo sapiens, UniProt P14780); experiment: Selectivity testing against zinc metalloproteases: MMP-9; assay type: biochemical; conditions: read-out: IC50 MMP-9; n = 3 Mean ± SD
# ADAM10 = target: T4, ADAM10 (Homo sapiens, UniProt O14672); experiment: Selectivity testing against zinc metalloproteases: ADAM10; assay type: biochemical; conditions: read-out: IC50 ADAM10; n = 3 Mean ± SD
# T4 sequence (O14672 214-748): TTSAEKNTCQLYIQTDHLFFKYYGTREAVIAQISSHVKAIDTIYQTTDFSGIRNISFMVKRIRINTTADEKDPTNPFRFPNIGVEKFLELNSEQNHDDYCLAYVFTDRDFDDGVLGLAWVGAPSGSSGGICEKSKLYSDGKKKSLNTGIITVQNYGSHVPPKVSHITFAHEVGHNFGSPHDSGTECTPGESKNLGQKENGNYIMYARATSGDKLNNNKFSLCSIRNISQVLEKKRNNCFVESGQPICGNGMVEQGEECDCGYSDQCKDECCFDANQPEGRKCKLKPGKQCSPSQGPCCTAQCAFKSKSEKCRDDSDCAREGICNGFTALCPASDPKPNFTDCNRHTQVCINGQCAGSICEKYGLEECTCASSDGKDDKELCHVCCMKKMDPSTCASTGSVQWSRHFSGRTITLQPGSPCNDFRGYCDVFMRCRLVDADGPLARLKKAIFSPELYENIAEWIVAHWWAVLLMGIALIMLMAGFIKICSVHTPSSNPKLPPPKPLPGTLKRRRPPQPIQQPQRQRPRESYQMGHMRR
# Sequence of MMP-8 (P22894 101-467, species assumed): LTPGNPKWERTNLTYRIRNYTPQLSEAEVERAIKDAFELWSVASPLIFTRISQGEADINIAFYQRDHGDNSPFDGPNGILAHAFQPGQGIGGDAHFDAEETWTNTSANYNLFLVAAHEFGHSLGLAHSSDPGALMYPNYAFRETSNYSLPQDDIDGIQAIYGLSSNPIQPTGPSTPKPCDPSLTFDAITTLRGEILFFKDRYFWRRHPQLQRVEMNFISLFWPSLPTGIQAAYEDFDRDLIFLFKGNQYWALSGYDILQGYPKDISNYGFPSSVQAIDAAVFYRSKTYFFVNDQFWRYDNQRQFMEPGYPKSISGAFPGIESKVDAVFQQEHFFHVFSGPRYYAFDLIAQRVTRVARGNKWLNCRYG
# Sequence of MMP-9 (P14780 94-707, species assumed): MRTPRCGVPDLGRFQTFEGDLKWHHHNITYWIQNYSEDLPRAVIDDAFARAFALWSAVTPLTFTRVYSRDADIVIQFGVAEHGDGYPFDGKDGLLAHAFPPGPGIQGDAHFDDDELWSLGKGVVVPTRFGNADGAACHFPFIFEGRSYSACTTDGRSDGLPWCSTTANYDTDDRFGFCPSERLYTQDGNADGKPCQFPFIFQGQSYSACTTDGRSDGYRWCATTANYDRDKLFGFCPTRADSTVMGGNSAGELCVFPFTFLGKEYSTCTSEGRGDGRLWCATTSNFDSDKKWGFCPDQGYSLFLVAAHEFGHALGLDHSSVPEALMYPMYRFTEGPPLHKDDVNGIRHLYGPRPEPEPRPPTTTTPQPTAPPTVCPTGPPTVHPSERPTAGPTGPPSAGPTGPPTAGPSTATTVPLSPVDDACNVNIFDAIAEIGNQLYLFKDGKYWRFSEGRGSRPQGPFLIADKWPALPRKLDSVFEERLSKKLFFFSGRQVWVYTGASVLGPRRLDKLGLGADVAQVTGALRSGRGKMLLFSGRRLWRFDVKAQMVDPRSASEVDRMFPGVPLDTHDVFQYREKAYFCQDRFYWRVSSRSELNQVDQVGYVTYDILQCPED
# Sequence of ADAM17 (P78536 215-824, species assumed): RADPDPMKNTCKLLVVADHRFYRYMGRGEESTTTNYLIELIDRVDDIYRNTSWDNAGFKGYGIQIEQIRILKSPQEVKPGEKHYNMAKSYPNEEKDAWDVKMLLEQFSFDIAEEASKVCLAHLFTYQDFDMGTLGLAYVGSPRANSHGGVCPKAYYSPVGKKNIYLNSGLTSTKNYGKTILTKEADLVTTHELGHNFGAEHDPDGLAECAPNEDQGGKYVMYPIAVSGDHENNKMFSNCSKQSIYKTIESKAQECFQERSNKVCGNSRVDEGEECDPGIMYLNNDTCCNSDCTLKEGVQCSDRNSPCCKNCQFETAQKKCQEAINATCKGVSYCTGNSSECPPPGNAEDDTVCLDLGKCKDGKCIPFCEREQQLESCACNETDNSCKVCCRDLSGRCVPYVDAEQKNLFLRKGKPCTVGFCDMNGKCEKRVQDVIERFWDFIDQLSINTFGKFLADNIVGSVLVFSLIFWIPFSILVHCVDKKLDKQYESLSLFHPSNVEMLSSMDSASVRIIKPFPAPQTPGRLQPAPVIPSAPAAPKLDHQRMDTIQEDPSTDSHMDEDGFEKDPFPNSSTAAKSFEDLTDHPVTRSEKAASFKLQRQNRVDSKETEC
structure (smiles),measurement,setting,value
CNC(=O)[C@H](Cc1ccccc1)NC(=O)[C@H](CC(C)C)[C@H](CSc1cccs1)C(=O)NO [batimastat],Ki,meprin β [1],18 ± 2.2 µM
CCCCC[C@H](CC(=O)NO)C(=O)N[C@H](C(=O)N1CCC[C@H]1CO)C(C)C [actinonin],Ki,meprin β [1],2 µM
same,meprin α LOPAC pilot screen outcome,meprin α [2],meprin α selective
same,meprin α LOPAC pilot screen outcome,meprin α [2]; listed as Actinonin,selective hits
same,fold more potent inhibition of meprin α than meprin β,meprin α [3]; ratio of Ki values,100 fold
same,Ki,meprin α [3]; read-out: Ki meprin α,0.02 µM
same,IC50,"meprin α [4]; IC50 meprin α, 0.1% DMSO",0.0015 ± 7e-05 µM
same,IC50,"meprin α [4]; IC50 meprin α, 1.0% DMSO",0.0025 ± 0.0001 µM
same,IC50,"meprin β [5]; IC50 meprin β, 0.1% DMSO",5.2 ± 0.1 µM
same,IC50,"meprin β [5]; IC50 meprin β, 1.0% DMSO",4.5 ± 0.1 µM
O=P(O)(O)C(Cl)(Cl)P(=O)(O)O [clodronic acid],meprin α LOPAC pilot screen outcome,meprin α [2],inactive
same,meprin β LOPAC pilot screen outcome,meprin β [6],inactive
"c1ccc(-c2ccccn2)nc1 [2,2′-bipyridyl]",meprin α LOPAC pilot screen outcome,meprin α [2],inactive
same,meprin β LOPAC pilot screen outcome,meprin β [6],inactive
CC(C)C[C@H](NC(=O)[C@H](O)[C@H](N)Cc1ccccc1)C(=O)O.Cl [epibestatin HCl],meprin α LOPAC pilot screen outcome,meprin α [2],inactive
same,meprin β LOPAC pilot screen outcome,meprin β [6],inactive
"O.c1cnc2c(c1)ccc1cccnc12 [1,10-phenanthroline monohydrate]",meprin α LOPAC pilot screen outcome,meprin α [2],inactive
same,meprin β LOPAC pilot screen outcome,meprin β [6],inactive
"O=C(O)[C@@H]1C[C@H](C(=O)O)N1 [cis-Azetidine-2,4-dicarboxylic acid]",meprin α LOPAC pilot screen outcome,meprin α [2],selective hits
"N.N.O=C([O-])C1(C(=O)[O-])CCC1.[Pt+2] [Carboplatin, carboplatin]",% inhibition meprin β in pilot screen,meprin β [6],negative inhibition values
same,meprin β LOPAC pilot screen outcome,meprin β [6],selective hits
CCN(CC)CCNC(=O)c1ccc(NC(C)=O)cc1.Cl [N-Acetylprocainamide hydrochloride],meprin α LOPAC pilot screen outcome,meprin α [2],selective hits
"Cc1nc(N=Nc2cc(S(=O)(=O)[O-])c3cc([N+](=O)[O-])cc(S(=O)(=O)[O-])c3c2)c(COP(=O)([O-])[O-])c(C=O)c1O.[Na+].[Na+].[Na+].[Na+] [PPNDS, Pyridoxal-5′-phosphate-6-(2′-naphthylazo-6′-nitro-4′,8′-disulfonate) tetrasodium]",IC50,MMP-2,31 ± 2 µM
same,IC50,ADAM17,91 ± 7.1 µM
same,IC50,"meprin α [4]; read-out: IC50 Meprin α, selectivity testing, n = 3 Mean ± SD",67 ± 4.5 µM
same,IC50,MMP-14,73 ± 7 µM
same,"Ki lower than IC50, fold",meprin β [7]; meprin β Ki versus HTS IC50,10 fold
same,α = Ki/Ki′,"meprin β [7]; mixed-model inhibition, non-linear regression",36 ± 27
same,mechanism of inhibition of meprin β,meprin β [7]; non-linear regression and Lineweaver-Burke plots,pure competitive inhibition modality; also recorded: pure competitive inhibition mechanism
same,Ki,"meprin β [7]; read-out: Ki meprin β, substrate (MCA)-EDEDED-(K-ε-DNP), mixed inhibition model",0.008 ± 0.0024 µM
same,IC50,MMP-13,69 ± 4.3 µM
same,potency differential meprin β versus meprin α,meprin β [5]; ratio of IC50 values,~1000 fold
same,selectivity ratio meprin β versus MMP-8,meprin β [5]; ratio of IC50 values,approximately 12 fold
same,IC50,"meprin β [5]; read-out: IC50 Meprin β, selectivity testing, n = 3 Mean ± SD",0.08 ± 0.005 µM
same,IC50,MMP-8,1 ± 0.1 µM
same,IC50,MMP-9,40 ± 2.5 µM
same,IC50,ADAM10,19 ± 1.1 µM
same,meprin β LOPAC pilot screen outcome,meprin β [6],selective hits
CNC(=O)[C@H](Cc1c[nH]c2ccccc12)NC(=O)[C@@H](CC(=O)NO)CC(C)C [galardin],Ki,meprin β [1],8.9 ± 0.71 µM
CC(=O)c1ccc(S(=O)(=O)NC(=O)NC2CCCCC2)cc1 [Acetohexamide],meprin α LOPAC pilot screen outcome,meprin α [2],selective hits
